“And” between values parts separate entries of the source, which are not always exact repeats. Equal values may be shown once. The source made the active and inactive calls. The calls are words filed in the database; no cut-off is given here.

In test [1] the target is D(1A) dopamine receptor (Bos taurus, UniProt Q95136). Kind of test: Displacement of [3H]SCH23390 from dopamine D1 receptor in bovine striatum. The procedure, abridged: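 Bovine striatal homogenate was incubated with [3H]SCH 23390 and test compounds under the same binding conditions as the D2-family assays. Competition curves were fitted by sigmoid non-linear regression with logEC50 and Hill coefficient free. EC50 was converted to Ki by Cheng–Prusoff. Each experiment was run in triplicate.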
A general note: Displacement assays read how much labelled ligand stays bound in the presence of the test substance.

In test [2] the target is D(3) dopamine receptor (Homo sapiens, UniProt P35462). The test is described as follows: Displacement of [3H]spiperone from human dopamine D3 receptor expressed in CHO cells. Type of test: cell-based.
The target of test [3] is T1, D(2) dopamine receptor (Homo sapiens, UniProt P14416). Kind of test: Displacement of [3H]spiperone from human dopamine D2short receptor expressed in CHO cells. The format is cell-based.
The target in test [4] is T2, D(4) dopamine receptor (Homo sapiens, UniProt P21917).
T2 sequence (P21917 whole entry): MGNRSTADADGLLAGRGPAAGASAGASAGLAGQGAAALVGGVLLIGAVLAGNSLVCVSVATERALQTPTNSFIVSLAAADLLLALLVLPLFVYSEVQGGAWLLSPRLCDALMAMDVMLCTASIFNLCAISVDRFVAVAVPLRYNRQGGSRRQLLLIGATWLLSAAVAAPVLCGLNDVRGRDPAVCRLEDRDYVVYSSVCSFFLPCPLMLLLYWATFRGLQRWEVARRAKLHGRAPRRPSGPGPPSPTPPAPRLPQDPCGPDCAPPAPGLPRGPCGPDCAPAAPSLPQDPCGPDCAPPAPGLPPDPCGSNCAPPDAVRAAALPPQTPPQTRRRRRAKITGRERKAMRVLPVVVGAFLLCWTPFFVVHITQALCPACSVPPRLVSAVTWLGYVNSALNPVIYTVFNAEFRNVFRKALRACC
Kind of test: Displacement of [3H]spiperone from human dopamine D4.4 receptor expressed in CHO cells. The format is cell-based.

In test [5] the target is T1, D(2) dopamine receptor. Kind of test: Displacement of [3H]spiperone from human dopamine D2long receptor expressed in CHO cells. Type of test: cell-based.
The target in test [6] is T3, D(4) dopamine receptor (Homo sapiens) (UniProt P21917).
T3 sequence (whole entry): T2 sequence (P21917 whole entry)
The test is described as follows: Partial agonist activity at human D4.4 receptor expressed in CHO cells assessed as inhibition of forskolin-stimulated cAMP accumulation after 20 mins by luminescence assay relative to quinpirole. The format is functional, cell-based. The procedure, abridged: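 CHO cells expressing D4.4 were seeded 24 h ahead at 10,000 cells/well and washed with Krebs Ringer buffer, pH 7.4. Cells were exposed to graded compound concentrations with forskolin for 20 min at 25 °C. cAMP was read by cAMP-Glo luminescence, a PKA–luciferase readout. Quinpirole served as the reference full agonist. EC50 and Emax were taken from at least three experiments, each in triplicate.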

Test [7] has as its target T3, D(4) dopamine receptor (Homo sapiens). Kind of test: Antagonist activity at human D4.4 receptor expressed in CHO cells assessed as inhibition of quinpirole-induced reduction in cAMP accumulation after 20 mins by luminescence assay. The format is functional, cell-based.

T1 sequence (P14416 whole entry): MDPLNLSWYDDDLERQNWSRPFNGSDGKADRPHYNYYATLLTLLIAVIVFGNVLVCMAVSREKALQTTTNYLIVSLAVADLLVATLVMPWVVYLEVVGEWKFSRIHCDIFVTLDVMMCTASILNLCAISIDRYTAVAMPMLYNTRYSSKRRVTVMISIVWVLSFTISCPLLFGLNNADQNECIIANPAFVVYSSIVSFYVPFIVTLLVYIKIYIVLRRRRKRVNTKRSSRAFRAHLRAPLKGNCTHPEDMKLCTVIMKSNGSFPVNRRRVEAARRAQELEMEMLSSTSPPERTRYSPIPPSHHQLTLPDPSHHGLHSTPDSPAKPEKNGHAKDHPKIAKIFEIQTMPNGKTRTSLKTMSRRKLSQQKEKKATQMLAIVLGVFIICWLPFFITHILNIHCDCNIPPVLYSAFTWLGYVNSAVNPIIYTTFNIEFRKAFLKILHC
Sequence of D(3) dopamine receptor (P35462 whole entry): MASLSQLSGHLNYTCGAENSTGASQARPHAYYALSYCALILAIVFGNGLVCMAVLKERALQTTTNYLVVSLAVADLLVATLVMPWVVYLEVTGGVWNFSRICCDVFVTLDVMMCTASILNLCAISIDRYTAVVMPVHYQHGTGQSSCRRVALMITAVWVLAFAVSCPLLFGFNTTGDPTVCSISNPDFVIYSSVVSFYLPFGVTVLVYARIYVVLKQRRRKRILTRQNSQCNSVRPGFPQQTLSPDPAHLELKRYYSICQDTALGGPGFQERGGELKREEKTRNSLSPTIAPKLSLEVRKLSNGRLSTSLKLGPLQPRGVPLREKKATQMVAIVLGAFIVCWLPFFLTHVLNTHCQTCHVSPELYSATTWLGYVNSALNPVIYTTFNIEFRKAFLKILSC
Sequence of D(1A) dopamine receptor (Q95136 whole entry): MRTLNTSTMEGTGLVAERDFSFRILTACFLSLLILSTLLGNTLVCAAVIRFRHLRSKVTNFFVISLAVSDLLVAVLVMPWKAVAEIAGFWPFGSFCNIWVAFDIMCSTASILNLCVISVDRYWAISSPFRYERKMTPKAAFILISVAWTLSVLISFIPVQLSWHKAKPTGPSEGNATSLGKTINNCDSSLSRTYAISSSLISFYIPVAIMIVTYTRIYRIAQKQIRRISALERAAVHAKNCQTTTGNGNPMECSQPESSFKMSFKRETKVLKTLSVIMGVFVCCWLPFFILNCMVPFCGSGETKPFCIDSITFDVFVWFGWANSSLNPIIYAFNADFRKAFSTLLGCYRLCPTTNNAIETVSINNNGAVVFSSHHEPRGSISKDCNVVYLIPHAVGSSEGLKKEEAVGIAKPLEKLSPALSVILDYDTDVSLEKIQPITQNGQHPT

For the compound `NCCc1ccc(O)c(O)c1` [DOPAMINE], the inhibitory constant (Ki) in test [1] was determined as 440 nM.
`c1ccc(-n2cc(CN3CCN(c4cc5ccc4CCc4ccc(cc4)CC5)CC3)cn2)cc1`: the Ki stood at 2600 nM in test [1]; 18 nM in test [2]; 28 nM in test [3]; 45 nM in test [4]; 39 nM in test [5].
Compound `c1ccc(N2CCN(Cc3cnn(-c4ccccc4)c3)CC2)cc1` displayed an inhibition constant (Ki) in test [1] of 1600 nM. Besides, the Efficacy in test [6] worked out at 40%.
`c1ccc(N2CCN(Cc3cnn(-c4cc5ccc4CCc4ccc(cc4)CC5)c3)CC2)cc1`: the inhibition entry in test [7] was “Active”. Further, the Ki was 1500 nM and 1700 nM in test [1]; 20 nM and 23 nM in test [2]; 33 nM and 240 nM in test [3]; 2.5 nM and 4.5 nM in test [4]; 55 nM and 350 nM in test [5]. For the same compound, the Efficacy in test [6] stood at 19%.

For orientation: Ki means a measure of affinity in units of concentration, obtained from inhibition or displacement. A high value points to lower affinity.

Source of the values: ChEMBL document CHEMBL2331212 (Bioorg Med Chem, 2013).
